WT yeast gro inh – growth inhibition of WT yeast, mitochondrial fusion screen; AID 1362; inhibition, % at 10 µM; 2.1% of 190,000 active; mitochondrial fusion phenotypic screen, WT strain; in the data active = inhibition above about 58%; tested in S. cerevisiae
Calb biofilm kill – mixtures killing C. albicans biofilm. C. albicans biofilm persisters + clotrimazole, fluorescence viability; primary screen in compound mixtures of four per well. inhibition, % at 7.6 µM. 0.02% of 120,000 active. AID 1242;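 active = inhibition above 30.3% in the primary screen of four-compound pools, then above 30% when the compound was retested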;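 also: compounds exposed to preformed 24 h biofilms for 48 h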
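Probe or stimulus – Clotrimazole 50 µg/mL co-treatment · System – C. albicans biofilms · Schedule – 24 h biofilm formation, then 48 h compound exposure, 37 °C · Evaluation – percent inhibition of biofilm viability · Technique – 2-h Alamar Blue fluorescence, 535/590 nm excitation/emission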
RAM network inh – inhibitors of the yeast RAM network. S. cerevisiae dse1pr::URA3 reporter, 5-FOA growth OD615, 2 d; analog-sensitive cbk1-as2 kinase mutant strain. inhibition, % at 50 µM. 1.8% of 190,000 active;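 active = inhibition above a set limit, 3 SD over mean compound inhibition, cut at about 8.4% in these data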;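 also: inhibition rescues growth on 5-FOA so higher OD means more RAM inhibition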
Arbovirus inh – antivirals against arbovirus infection. arbovirus infection cell-based antiviral screen. 0.37% of 200,000 active. AID 1251. inhibition, % at 10 µM; in the data active = inhibition above about 30%
Hck Nef HTS – inhibitors of human Hck kinase activated by Nef; P08631; Recombinant Hck-YEEI plus Nef, Z-Lyte FRET kinase assay; inhibition, % at 20 µM; 0.68% of 220,000 active; AID 463187;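 active = Hck-Nef kinase inhibition above about 50%, limit read from the data; inactive = inhibition below that limit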
Target sequence (P08631 whole entry, looked up): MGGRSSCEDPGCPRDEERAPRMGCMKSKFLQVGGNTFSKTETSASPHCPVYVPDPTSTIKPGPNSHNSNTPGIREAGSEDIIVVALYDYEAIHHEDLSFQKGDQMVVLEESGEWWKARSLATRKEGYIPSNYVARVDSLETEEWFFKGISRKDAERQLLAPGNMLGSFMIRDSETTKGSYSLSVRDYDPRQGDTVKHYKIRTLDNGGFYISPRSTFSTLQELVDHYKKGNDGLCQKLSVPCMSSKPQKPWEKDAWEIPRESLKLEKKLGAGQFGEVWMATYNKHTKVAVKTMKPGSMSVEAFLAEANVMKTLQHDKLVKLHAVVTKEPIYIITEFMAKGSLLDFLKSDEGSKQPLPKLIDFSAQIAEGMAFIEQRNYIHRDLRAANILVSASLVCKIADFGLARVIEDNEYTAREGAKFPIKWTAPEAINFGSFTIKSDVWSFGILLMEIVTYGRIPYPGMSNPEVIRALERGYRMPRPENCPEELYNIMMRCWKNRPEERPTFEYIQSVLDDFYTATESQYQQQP
NCF1 inh – p47phox (human) inhibition | P14598 | p47phox/p22phox peptide binding, fluorescence polarization, 2 h | inhibition, % at 24.7 µM | 0.53% of 220,000 active | AID 1274;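 active = inhibition above about 30%, limit read from the data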
Large screens that a line does not name were inactive. Hits are enriched below; roughly 4.6% of the tested compounds scored in any of these assays.

CC(C)(O[C@@H]1O[C@H](CO)[C@@H](O)[C@H](O)[C@H]1O)[C@H]1Cc2cc3ccc(=O)oc3cc2O1	Arbovirus inh 30.4
CCOc1cc(/C=C2\C(=O)N(CCc3ccc(OC)c(OC)c3)C(C)=C2C(=O)OC)ccc1O	NCF1 inh 53
Cc1ccc(-n2c(O)c(C=Nc3ccc4c(c3)OCO4)c3ccccc3c2=O)cc1C	RAM network inh 10 (no result: Calb biofilm kill)
O=C(Nc1nnc(CCS(=O)(=O)c2ccc3ccccc3c2)s1)c1cccs1	none
O=[N+]([O-])c1cccnc1NCc1cccs1	none
CCOC(=O)c1sc(=S)n(-c2ccccc2Cl)c1SC	RAM network inh 8.8 (no result: Calb biofilm kill)
Cc1noc(C(=O)Nc2sc3c(c2C#N)CCC3)c1Cl	Arbovirus inh 32 (no result: Calb biofilm kill)
COc1ccc(NC(=O)c2cccc(S(=O)(=O)N3CCc4ccccc43)c2)cn1	none
COc1cc(Cl)ccc1NC(=O)COc1ccccc1C(=O)NN	none
COc1ccc(C(=O)CSc2nnc(CN3CCCC3)n2-c2ccc(F)cc2)c(OC)c1	none
CCO[C@H]1OC(C(=O)Nc2ccccc2)=C[C@@H](c2ccc(C(F)(F)F)cc2)[C@@H]1CCCO	WT yeast gro inh 75, RAM network inh 9.0
COc1ccc(Cl)cc1NC(=O)COC(=O)c1cc(NS(=O)(=O)c2cccs2)ccc1O	RAM network inh 11
COc1cc(C2Nc3cccc4cccc(c34)N2)cc(OC)c1O	RAM network inh 9.3 (no result: Calb biofilm kill)
CCCc1nnc(NC(=O)c2cn(CC)c3cc(N4CCN(C)CC4)c(F)cc3c2=O)s1	none (no result: WT yeast gro inh, RAM network inh, Arbovirus inh)
CN(C)S(=O)(=O)N1CCC(Cc2ccccc2)CC1	none (no result: Calb biofilm kill)
Cc1ccc2oc(=O)n(CCCOc3ccccc3C)c2c1	WT yeast gro inh 64
C/C(=N/NC(=O)c1ccc2c(c1)OCO2)c1ccc(NC(=O)C(F)(F)F)cc1	NCF1 inh 33.5
COC(=O)c1c(NC(C)=O)sc(C(=O)Nc2ccccc2C)c1C	none
Cn1c(=O)[nH]c(=O)c2c1nc(N1CCOCC1)n2CCSc1ncccn1	none (no result: WT yeast gro inh, Calb biofilm kill, RAM network inh, Arbovirus inh, NCF1 inh)
COc1ccc(N(Cc2ccccc2)C(=O)c2ccccc2[N+](=O)[O-])cc1	none (no result: Calb biofilm kill)
CC(C)c1ccc(OCC(=O)NCCO)cc1	none
Cn1nc(CC(=O)Nc2ccc(N3CCN(C(=O)OC(C)(C)C)CC3)cc2)c2ccccc2c1=O	NCF1 inh 31 (no result: Calb biofilm kill)
Cc1ccc(C)c(OC(=O)c2ccncc2)c1	none
COc1ccccc1NC(=S)NNC(=O)c1c(Cl)c(C)nn1C	WT yeast gro inh 65 (no result: Calb biofilm kill)
CCOc1cccc(CNc2ccc(O)cc2)c1OCc1ccc(Cl)cc1Cl	WT yeast gro inh 66 (no result: Calb biofilm kill)
C/C=C(\C)CN1CCN(c2cccc(C)c2C)CC1	none (no result: Calb biofilm kill)
Cc1cc(C)c(Cn2cnc(-c3ccc([N+](=O)[O-])cc3)c2)c(C)c1	WT yeast gro inh 60 (no result: Calb biofilm kill)
CC(C)Cc1cc(C(=O)Nc2sc3c(c2C#N)CCC3)no1	RAM network inh 10 (no result: Calb biofilm kill)
CC(C)c1ccc(S(=O)(=O)/N=C2/C=C(Sc3ncn[nH]3)C(=O)c3ccccc32)cc1	NCF1 inh 50
COc1ccc2c(CC(=O)Nc3ccccc3N3CCOCC3)coc2c1	none (no result: WT yeast gro inh, RAM network inh, Arbovirus inh)
CN(NC(=O)c1ccccc1)C1=NS(=O)(=O)c2ccccc21	none
CC(C)Oc1ccc(C(=O)Nc2ccc(N3CCCC3)cc2)cc1	NCF1 inh 34 (no result: Calb biofilm kill)
O=c1c(-c2nn[nH]n2)coc2ccc(Cl)cc12	none
O=C(Nc1ccc([N+](=O)[O-])cc1)Nc1ccc(OC(F)F)c(Cl)c1	WT yeast gro inh 84
O=C1Nc2ccc(F)cc2C12Nc1ccccc1-c1nnc(SCc3ccccc3)nc1O2 (centres undefined)	none (no result: Calb biofilm kill)
COc1ccc(O)c(C(=O)c2cc(C(=O)NCCc3ccccc3)c(=O)n(CCc3ccccc3)c2)c1	none
Cc1ccc(-c2ccc(/C=N\NC(=O)c3cc4c(ccc5ccccc54)o3)o2)cc1[N+](=O)[O-]	NCF1 inh 38.8 (no result: Calb biofilm kill)
CNS(=O)(=O)c1c(C)cc(C)c(N(C)S(=O)(=O)c2ccccc2)c1C	none
Cc1cccc(OCCCC(=O)Nc2ccc(N3CCCCC3)cc2)c1C	WT yeast gro inh 61 (no result: Calb biofilm kill)
C=CCOc1c(Br)cc(C2C3=C(CCCC3=O)N(C)C3=C2C(=O)CCC3)cc1OCC	Hck Nef HTS 53
COc1ccccc1CCNC(=O)c1cc(-c2ccncc2)nc2ccc(Br)cc12	Hck Nef HTS 51.1, NCF1 inh 38.6
COc1ccc([N+](=O)[O-])cc1NC(=O)C(C)Sc1ccc(C)cc1 (centres undefined)	RAM network inh 9.2
CCOC(=O)CSc1nc2c(sc(=S)n2-c2ccc(OCC)cc2)c(=O)[nH]1	Arbovirus inh 42
CCOC(=O)c1ccccc1NS(=O)(=O)c1ccc(OCC)cc1	none (no result: Calb biofilm kill)
CCOC(=O)c1cc2c(=O)n3ccccc3nc2n(Cc2ccco2)c1=NC(=O)c1ccccc1OC	none
O=C(/C=C/c1ccco1)Nc1sc2c(c1C(=O)O)CCC2	Arbovirus inh 73 (no result: Calb biofilm kill)
CCN(CC)C(=N)/C(C#N)=N/Nc1ccccc1	none (no result: WT yeast gro inh, RAM network inh, Arbovirus inh)
CCOc1cc(S(=O)(=O)Nc2ccccc2CC)ccc1Cl	WT yeast gro inh 69.0 (no result: Calb biofilm kill)
O=C(COc1ccc(Br)cc1Br)NC1CCCC1	none
O=C(CN(c1ccc(Cl)cc1)S(=O)(=O)c1ccc(Cl)c([N+](=O)[O-])c1)NCCc1ccccc1	RAM network inh 8.4
Cc1cc(N=NC(=O)c2ccccc2)ccc1O	none
CCOc1ccc(CCNC(=O)C2CCCN2C(=O)OCc2ccccc2)cc1OCC (centres undefined)	none
C=CCc1cccc(CNc2nc3ccccc3n2CCC)c1O	WT yeast gro inh 59 (no result: Calb biofilm kill)
COc1ccc(COc2cc(-c3cccc(OC)c3)nc3ccc(NC(=O)c4ccc(C)cc4)cc23)cc1	RAM network inh 8.6
C(=N\c1nc2ccccc2n1Cc1ccccc1)/c1cccs1	none (no result: Calb biofilm kill)
COc1ccc(NC(=O)CCC(=O)c2cccs2)cc1S(=O)(=O)Nc1ccccc1Cl	RAM network inh 10.0
Cc1ccc(C)c(NC(=O)CSc2ccc(-c3ccco3)nn2)c1	none
COc1ccc(NC(C)C(=O)Nc2cc(C(F)(F)F)ccc2N2CCOCC2)c(OC)c1 (centres undefined)	none
Cc1ccc(C)c(Nc2nc3c(S(=O)(=O)c4ccccc4)nnn3c3ccccc23)c1	RAM network inh 8.4
Nc1c2c(nc3sc4c(c13)CCCC4)-c1ccccc1CC2	none (no result: WT yeast gro inh, RAM network inh, Arbovirus inh)
Cc1ccccc1Nc1nnc(SCC(=O)Nc2ccccc2[N+](=O)[O-])s1	RAM network inh 8.7
CCOc1ccc(-n2c(=S)sc3c(=O)[nH]c(SCC(=O)N4CCC(C)CC4)nc32)cc1	none (no result: Calb biofilm kill)
O=C(CCSc1ccc(Cl)cc1)NC12CC3CC(CC(C3)C1)C2	WT yeast gro inh 83 (no result: Calb biofilm kill)
O=C(NCc1ccccc1)c1c[nH]c2cc3c(cc2c1=O)OCCO3	none
COc1ccccc1N1CCN(C(=O)Cn2nc(C(F)(F)F)c3c2CCC3)CC1	none (no result: Calb biofilm kill)
O=C(NC(Cc1c[nH]c2ccccc12)C(=O)Nc1ccc(OC(F)(F)F)cc1)c1cccs1 (centres undefined)	WT yeast gro inh 88
CCOC(=O)c1cc(C(=O)NC(C)c2ccccc2)c(C)[nH]c1=O (centres undefined)	none
